{"source": "ChEMBL document CHEMBL1139262", "about": "“Design, synthesis, and evaluation of 5-sulfamoyl benzimidazole derivatives as novel angiotensin II receptor antagonists” (Bioorg Med Chem, 2008)", "key": {"Rattus norvegicus [1]": {"tested_on": "Rattus norvegicus", "assay": "Antihypertensive effect in desoxycortisone acetate-induced hypertensive rat assessed as maximum decrease in mean arterial blood pressure at 3 mg/kg, ip after 6 hrs", "assay_type": "functional, Artery", "conditions": "route intraperitoneal", "outline": "(§1)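 Hypertension induced by uninephrectomy plus DOCA 40 mg kg−1 sc twice weekly for up to six weeks, with 1.0% NaCl and 0.2% KCl in drinking water; sham rats got tap water. Compound given ip, and mean arterial blood pressure measured 6 h after dosing. Activity expressed as fall in MABP.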"}, "[2]": {"biological_target": "T1, Type-1 angiotensin II receptor A (Rattus norvegicus) (UniProt P25095)", "T1 sequence (whole entry)": "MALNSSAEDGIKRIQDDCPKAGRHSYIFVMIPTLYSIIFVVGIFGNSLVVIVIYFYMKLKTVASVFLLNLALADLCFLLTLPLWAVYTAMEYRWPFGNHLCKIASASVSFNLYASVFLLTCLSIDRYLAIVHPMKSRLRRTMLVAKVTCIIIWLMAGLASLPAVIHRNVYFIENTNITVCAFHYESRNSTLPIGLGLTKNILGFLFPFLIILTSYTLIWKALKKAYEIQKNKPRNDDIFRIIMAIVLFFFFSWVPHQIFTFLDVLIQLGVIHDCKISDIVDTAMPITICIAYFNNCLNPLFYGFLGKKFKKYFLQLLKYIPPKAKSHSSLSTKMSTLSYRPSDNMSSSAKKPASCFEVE", "assay": "(§2) Antagonist activity at AT1 receptor in rat aortic rings", "assay_type": "functional", "outline": "(§3)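 Isolated rat aortic ring in 10 ml bath of Krebs–Henseleit at 37 °C, pH 7.4, oxygenated, under 1 g tension. Ang II cumulative curve in 0.5-log steps (1 × 10−10 to 1 × 10−5), repeated after 15 min antagonist exposure at 1, 3 or 10 nmol. Response taken as % of maximal Ang II tension.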"}, "[3]": {"biological_target": "T2, Type-1 angiotensin II receptor A (Rattus norvegicus, UniProt P25095)", "T2 sequence (P25095 whole entry)": "T1 sequence (whole entry)", "assay": "as §2", "assay_type": "functional", "conditions": "read-out: pA2 (converted)", "outline": "as §3"}, "Rattus norvegicus [4]": {"tested_on": "Rattus norvegicus", "assay": "Antihypertensive effect in desoxycortisone acetate-induced hypertensive rat assessed as maximum decrease in mean arterial blood pressure at 5 mg/kg, ip after 6 hrs", "assay_type": "functional, Artery", "conditions": "route intraperitoneal", "outline": "as §1"}}}
{"smiles": "CCCCNS(=O)(=O)c1ccc2c(c1)nc(CCCC)n2Cc1ccc(-c2ccccc2C(=O)O)cc1", "values": [{"measurement": "Activity", "setting": "Rattus norvegicus [1]", "value": 47.6, "unit": "mmHg"}, {"measurement": "pA10", "setting": "[2]", "value": 6.2}, {"measurement": "Kb", "setting": "[3]", "value": 100, "unit": "nM"}]}
{"smiles": "CCCCc1nc2cc(S(N)(=O)=O)ccc2n1Cc1ccc(-c2ccccc2C(=O)O)cc1", "values": [{"measurement": "Activity", "setting": "Rattus norvegicus [1]", "value": 51.4, "unit": "mmHg"}, {"measurement": "pA10", "setting": "[2]", "value": 6.1}, {"measurement": "Kb", "setting": "[3]", "value": 200, "unit": "nM"}]}
{"smiles": "CCCCc1nc2cc(S(=O)(=O)NCCC)ccc2n1Cc1ccc(-c2ccccc2C(=O)O)cc1", "values": [{"measurement": "Activity", "setting": "Rattus norvegicus [1]", "value": 50.2, "unit": "mmHg"}, {"measurement": "pA10", "setting": "[2]", "value": 6.4}, {"measurement": "Kb", "setting": "[3]", "value": 79.4, "unit": "nM"}]}
{"smiles": "CCCCc1nc2ccccc2n1Cc1ccc(-c2ccccc2C(=O)O)cc1", "values": [{"measurement": "pA10", "setting": "[2]", "value": 6.7}, {"measurement": "Kb", "setting": "[3]", "value": 3.16, "unit": "nM"}]}
{"smiles": "CCCCc1nc(Cl)c(CO)n1Cc1ccc(-c2ccccc2-c2nnn[nH]2)cc1", "note": "[LOSARTAN]", "values": [{"measurement": "Activity", "setting": "Rattus norvegicus [4]", "value": 58.3, "unit": "mmHg"}, {"measurement": "pA10", "setting": "[2]", "value": 7.1}]}
{"smiles": "CCCCc1nc2cc(S(=O)(=O)O)ccc2n1Cc1ccc(-c2ccccc2C(=O)O)cc1", "values": [{"measurement": "Activity", "setting": "Rattus norvegicus [1]", "value": 44.7, "unit": "mmHg"}, {"measurement": "pA10", "setting": "[2]", "value": 5.8}, {"measurement": "Kb", "setting": "[3]", "value": 251, "unit": "nM"}]}
{"smiles": "CCCCc1nc2cc(S(=O)(=O)NCC)ccc2n1Cc1ccc(-c2ccccc2C(=O)O)cc1", "values": [{"measurement": "Activity", "setting": "Rattus norvegicus [1]", "value": 49.9, "unit": "mmHg"}, {"measurement": "pA10", "setting": "[2]", "value": 6.2}, {"measurement": "Kb", "setting": "[3]", "value": 79.4, "unit": "nM"}]}
{"smiles": "CCCCc1nc2cc(S(=O)(=O)NC(C)(C)C)ccc2n1Cc1ccc(-c2ccccc2C(=O)O)cc1", "values": [{"measurement": "Activity", "setting": "Rattus norvegicus [1]", "value": 62.4, "unit": "mmHg"}, {"measurement": "pA10", "setting": "[2]", "value": 5.4}, {"measurement": "Kb", "setting": "[3]", "value": 3.98, "unit": "nM"}]}
{"smiles": "CCCCc1nc2cc(S(=O)(=O)NC3CCCCC3)ccc2n1Cc1ccc(-c2ccccc2C(=O)O)cc1", "values": [{"measurement": "Activity", "setting": "Rattus norvegicus [1]", "value": 64.4, "unit": "mmHg"}, {"measurement": "pA10", "setting": "[2]", "value": 5.7}, {"measurement": "Kb", "setting": "[3]", "value": 12.6, "unit": "nM"}]}
{"smiles": "CCOc1nc2cccc(C(=O)O)c2n1Cc1ccc(-c2ccccc2-c2nnn[nH]2)cc1", "values": [{"measurement": "Activity", "setting": "Rattus norvegicus [4]", "value": 56.2, "unit": "mmHg"}, {"measurement": "pA10", "setting": "[2]", "value": 6.7}, {"measurement": "Kb", "setting": "[3]", "value": 3.16, "unit": "nM"}]}
{"smiles": "CCCCc1nc2cc(S(=O)(=O)NC)ccc2n1Cc1ccc(-c2ccccc2C(=O)O)cc1", "values": [{"measurement": "Activity", "setting": "Rattus norvegicus [1]", "value": 52.5, "unit": "mmHg"}, {"measurement": "pA10", "setting": "[2]", "value": 6.3}, {"measurement": "Kb", "setting": "[3]", "value": 126, "unit": "nM"}]}
{"smiles": "CCCCc1nc2cc(S(=O)(=O)NC(C)C)ccc2n1Cc1ccc(-c2ccccc2C(=O)O)cc1", "values": [{"measurement": "Activity", "setting": "Rattus norvegicus [1]", "value": 51.7, "unit": "mmHg"}, {"measurement": "pA10", "setting": "[2]", "value": 6.3}, {"measurement": "Kb", "setting": "[3]", "value": 63.1, "unit": "nM"}]}
